Assay results: ChEMBL document CHEMBL1157032, “Synthesis and antimicrobial activity of novel pyrazolo[3,4-d]pyrimidin derivatives” (2010)
Values after ≈ are worked out from the molar mass of the structure shown. Active and inactive are the calls of the source. The calls are words filed in the database; no cut-off is given here.

Columns and labels:
[1] = test system: Bacillus subtilis; assay: Antimicrobial activity against Bacillus subtilis MTCC 1789 at MIC after 24 hrs by agar diffusion method; type: functional
In short: (§1)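 Agar well diffusion on Mueller Hinton agar seeded with 0.1 mL of a 10⁵ cfu/mL bacterial suspension in 0.85% sterile saline. 6 mm wells received 0.1 mL of each compound dilution in DMSO (1% DMSO; DMSO alone as control). Plates were incubated 24 h at 37 ± 0.5 °C. Read-out was zone of inhibition in mm. MIC was taken as the lowest concentration giving complete growth inhibition.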

[2] = test system: Aspergillus flavus; assay: Antimicrobial activity against Aspergillus flavus MTCC 2501 at MIC after 48 hrs by agar diffusion method; type: functional
In short: (§2)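 Fungal spore suspensions in sterile distilled water were adjusted to 10⁶ cfu/mL, and 0.1 mL was spread on Sabouraud dextrose agar. 6 mm wells were filled with 0.1 mL of compound dilution in DMSO (1% DMSO; DMSO-only control). Plates were incubated 48 h at 28 ± 0.2 °C, and inhibition zones were measured in mm. MIC was the lowest concentration completely inhibiting growth.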

[3] = test system: Proteus vulgaris; assay: Antimicrobial activity against Proteus vulgaris MTCC 1771 at MIC after 24 hrs by agar diffusion method; type: functional; in short: as §1
[4] = test system: Escherichia coli; assay: Antimicrobial activity against Escherichia coli MTCC 1650 at MIC after 24 hrs by agar diffusion method; type: functional; in short: as §1
[5] = test system: Penicillium chrysogenum; assay: Antimicrobial activity against Penicillium chrysogenum MTCC 1996 after 48 hrs; type: functional; details: MTCC 1996, 48 h; in short: as §2
[6] = test system: Penicillium chrysogenum; assay: Antimicrobial activity against Penicillium chrysogenum MTCC 1996 at MIC after 48 hrs by agar diffusion method; type: functional; in short: as §2
[7] = test system: Aspergillus flavus; assay: Antimicrobial activity against Aspergillus flavus MTCC 2501 after 48 hrs; type: functional; details: MTCC 2501, 48 h; in short: as §2
[8] = test system: Candida albicans; assay: Antimicrobial activity against Candida albicans MTCC 227 at MIC after 48 hrs by agar diffusion method; type: functional; in short: as §2
[9] = test system: Staphylococcus aureus; assay: Antimicrobial activity against Staphylococcus aureus MTCC 96 at MIC after 24 hrs by agar diffusion method; type: functional; in short: as §1
[10] = test system: Trichoderma viride; assay: Antimicrobial activity against Trichoderma viride MTCC 167 after 48 hrs; type: functional; details: MTCC 167, 48 h; in short: as §2
[11] = test system: Klebsiella pneumoniae; assay: Antimicrobial activity against Klebsiella pneumoniae NCIM 2957 after 24 hrs; type: functional; details: NCIM 2957, 24 h; in short: as §1
[12] = test system: Trichoderma viride; assay: Antimicrobial activity against Trichoderma viride MTCC 167 at MIC after 48 hrs by agar diffusion method; type: functional; in short: as §2
[13] = test system: Serratia marcescens; assay: Antimicrobial activity against Serratia marcescens MTCC 86 after 24 hrs; type: functional; details: MTCC 86, 24 h; in short: as §1
[14] = test system: Priestia megaterium; assay: Antimicrobial activity against Bacillus megaterium MTCC 1684 after 24 hrs; type: functional; details: MTCC 1684, 24 h; in short: as §1
[15] = test system: Staphylococcus aureus; assay: Antimicrobial activity against Staphylococcus aureus MTCC 96 after 24 hrs; type: functional; details: MTCC 96, 24 h; in short: as §1
[16] = test system: Priestia megaterium; assay: Antimicrobial activity against Bacillus megaterium MTCC 1684 at MIC after 24 hrs by agar diffusion method; type: functional; in short: as §1
[17] = test system: Aspergillus niger; assay: Antimicrobial activity against Aspergillus niger MTCC 1781 at MIC after 48 hrs by agar diffusion method; type: functional; in short: as §2
[18] = test system: Pseudomonas aeruginosa; assay: Antimicrobial activity against Pseudomonas aeruginosa MTCC 2488 at MIC after 24 hrs by agar diffusion method; type: functional; in short: as §1
[19] = test system: Escherichia coli; assay: Antimicrobial activity against Escherichia coli MTCC 1650 after 24 hrs; type: functional; details: MTCC 1650, 24 h; in short: as §1
[20] = test system: Proteus vulgaris; assay: Antimicrobial activity against Proteus vulgaris MTCC 1771 after 24 hrs; type: functional; details: MTCC 1771, 24 h; in short: as §1
[21] = test system: Klebsiella pneumoniae; assay: Antimicrobial activity against Klebsiella pneumoniae NCIM 2957 at MIC after 24 hrs by agar diffusion method; type: functional; in short: as §1
[22] = test system: Serratia marcescens; assay: Antimicrobial activity against Serratia marcescens MTCC 86 at MIC after 24 hrs by agar diffusion method; type: functional; in short: as §1
[23] = test system: Bacillus subtilis; assay: Antimicrobial activity against Bacillus subtilis MTCC 1789 after 24 hrs; type: functional; details: MTCC 1789, 24 h; in short: as §1
[24] = test system: Aspergillus niger; assay: Antimicrobial activity against Aspergillus niger MTCC 1781 after 48 hrs; type: functional; details: MTCC 1781, 48 h; in short: as §2
[25] = test system: Pseudomonas aeruginosa; assay: Antimicrobial activity against Pseudomonas aeruginosa MTCC 2488 after 24 hrs; type: functional; details: MTCC 2488, 24 h; in short: as §1
[26] = test system: Candida albicans; assay: Antimicrobial activity against Candida albicans MTCC 227 after 48 hrs; type: functional; details: MTCC 227, 48 h; in short: as §2
[27] = test system: Proteus vulgaris; assay: Antimicrobial activity against Proteus vulgaris MTCC 1771 at 10 ug/ml after 24 hrs by agar diffusion method; type: functional
In short: (§3)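 Agar well diffusion on Mueller Hinton agar. Plates were seeded with bacterial suspension in sterile 0.85% saline at 10⁵ cfu/mL. Compound dilutions in 1% DMSO went into 6 mm wells, with DMSO alone as control. Plates were incubated 24 h at 37 ± 0.5 °C, and the zone of inhibition was measured in mm.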

[28] = test system: Aspergillus niger; assay: Antimicrobial activity against Aspergillus niger MTCC 1781 at 30 ug/ml after 48 hrs by agar diffusion method; type: functional, organism-based
In short: (§4)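 Agar well diffusion on Sabouraud dextrose agar. Plates were spread with fungal spore suspension in sterile distilled water adjusted to 10⁶ cfu/mL. Compound dilutions in 1% DMSO went into 6 mm wells, with DMSO alone as control. Plates were incubated 48 h at 28 ± 0.2 °C, and the inhibition zone was read in mm.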

[29] = test system: Bacillus subtilis; assay: Antimicrobial activity against Bacillus subtilis MTCC 1789 at 10 ug/ml after 24 hrs by agar diffusion method; type: functional; in short: as §3
[30] = test system: Trichoderma viride; assay: Antimicrobial activity against Trichoderma viride MTCC 167 at 30 ug/ml after 48 hrs by agar diffusion method; type: functional, organism-based; in short: as §4
[31] = test system: Staphylococcus aureus; assay: Antimicrobial activity against Staphylococcus aureus MTCC 96 at 10 ug/ml after 24 hrs by agar diffusion method; type: functional; in short: as §3
[32] = test system: Priestia megaterium; assay: Antimicrobial activity against Bacillus megaterium MTCC 1684 at 10 ug/ml after 24 hrs by agar diffusion method; type: functional; in short: as §3
[33] = test system: Aspergillus flavus; assay: Antimicrobial activity against Aspergillus flavus MTCC 2501 at 30 ug/ml after 48 hrs by agar diffusion method; type: functional, organism-based; in short: as §4
[34] = test system: Candida albicans; assay: Antimicrobial activity against Candida albicans MTCC 227 at 30 ug/ml after 48 hrs by agar diffusion method; type: functional, organism-based; in short: as §4
[35] = test system: Penicillium chrysogenum; assay: Antimicrobial activity against Penicillium chrysogenum MTCC 1996 at 30 ug/ml after 48 hrs by agar diffusion method; type: functional, organism-based; in short: as §4
[36] = test system: Klebsiella pneumoniae; assay: Antimicrobial activity against Klebsiella pneumoniae NCIM 2957 at 10 ug/ml after 24 hrs by agar diffusion method; type: functional; in short: as §3
[37] = test system: Pseudomonas aeruginosa; assay: Antimicrobial activity against Pseudomonas aeruginosa MTCC 2488 at 10 ug/ml after 24 hrs by agar diffusion method; type: functional; in short: as §3
[38] = test system: Serratia marcescens; assay: Antimicrobial activity against Serratia marcescens MTCC 86 at 10 ug/ml after 24 hrs by agar diffusion method; type: functional; in short: as §3

Molecule: Nc1n[nH]c2nc3scc(-c4ccc(O)cc4)n3c(=O)c12
- inhibition zone (IZ) [1]: 12 mm
- inhibition zone (IZ) [2]: 21 mm
- inhibition zone (IZ) [3]: 14 mm
- inhibition zone (IZ) [4]: inactive
- MIC [5]: 250 µg/mL (≈ 835 µM)
- inhibition zone (IZ) [6]: 29 mm
- MIC [7]: 250 µg/mL (≈ 835 µM)
- inhibition zone (IZ) [8]: inactive
- inhibition zone (IZ) [9]: 30 mm
- MIC [10]: 250 µg/mL (≈ 835 µM)
- MIC [11]: 50 µg/mL (≈ 167 µM)
- inhibition zone (IZ) [12]: 26 mm
- MIC [13]: 50 µg/mL (≈ 167 µM)
- MIC [14]: 50 µg/mL (≈ 167 µM)
- MIC [15]: 50 µg/mL (≈ 167 µM)
- inhibition zone (IZ) [16]: inactive
- inhibition zone (IZ) [17]: 16 mm
- inhibition zone (IZ) [18]: 25 mm
- MIC [19]: 50 µg/mL (≈ 167 µM)
- MIC [20]: 50 µg/mL (≈ 167 µM)
- inhibition zone (IZ) [21]: 11 mm
- inhibition zone (IZ) [22]: 17 mm
- MIC [23]: 50 µg/mL (≈ 167 µM)
- MIC [24]: 250 µg/mL (≈ 835 µM)
- MIC [25]: 50 µg/mL (≈ 167 µM)
- MIC [26]: 250 µg/mL (≈ 835 µM)

Molecule: NYSTATIN
- inhibition zone (IZ) [27]: inactive
- inhibition zone (IZ) [28]: 14 mm
- inhibition zone (IZ) [29]: inactive
- inhibition zone (IZ) [30]: 18 mm
- inhibition zone (IZ) [31]: inactive
- inhibition zone (IZ) [32]: inactive
- inhibition zone (IZ) [33]: 14 mm
- inhibition zone (IZ) [34]: 17 mm
- inhibition zone (IZ) [35]: 17 mm
- inhibition zone (IZ) [36]: inactive
- inhibition zone (IZ) [37]: inactive
- inhibition zone (IZ) [38]: inactive

Molecule: CN(C)[C@@H]1C(O)=C(C(N)=O)C(=O)[C@@]2(O)C(O)=C3C(=O)c4c(O)cccc4[C@@](C)(O)[C@H]3C[C@@H]12 [TETRACYCLINE]
- zone of inhibition at 10 µg/mL ([27]; MTCC 1771, 24 h, read-out: IZ): 20 mm
- inhibition zone (IZ) [28]: inactive
- zone of inhibition at 10 µg/mL ([29]; MTCC 1789, 24 h, read-out: IZ): 20 mm
- inhibition zone (IZ) [30]: inactive
- zone of inhibition at 10 µg/mL ([31]; MTCC 96, 24 h, read-out: IZ): 25 mm
- zone of inhibition at 10 µg/mL ([32]; MTCC 1684, 24 h, read-out: IZ): 27 mm
- inhibition zone (IZ) [33]: inactive
- inhibition zone (IZ) [34]: inactive
- inhibition zone (IZ) [35]: inactive
- zone of inhibition at 10 µg/mL ([36]; NCIM 2957, 24 h, read-out: IZ): 17 mm
- zone of inhibition at 10 µg/mL ([37]; MTCC 2488, 24 h, read-out: IZ): 32 mm
- zone of inhibition at 10 µg/mL ([38]; MTCC 86, 24 h, read-out: IZ): 15 mm
